Measured values taken from ChEMBL document CHEMBL1125376, “Class III antiarrhythmic activity of novel substituted 4-[(methylsulfonyl)amino]benzamides and sulfonamides” (J Med Chem, 1992).
Where “and” joins values, the source holds several entries; their conditions need not be identical. Equal entries are not always repeated.

What was measured:
[1] = tested on: Canis familiaris; assay: Effect on mean arterial pressure, after intravenous administration in open-chest anesthetized dogs at dose of 0.1 mg/kg; format: functional, Canis lupus familiaris, Artery
[2] = tested on: Canis familiaris; assay: Effect on heart rate, after intravenous administration in open-chest anesthetized dogs at dose of 1.0 mg/kg; format: functional, Canis lupus familiaris
[3] = tested on: Canis familiaris; assay: Effect on atrial conduction time, after intravenous administration in open-chest anesthetized dogs at dose of 0.1 mg/kg; format: functional, Canis lupus familiaris, Cardiac atrium
[4] = tested on: Canis familiaris; assay: Effect on mean arterial pressure, after intravenous administration in open-chest anesthetized dogs at dose of 1.0 mg/kg; format: functional, Canis lupus familiaris, Artery
[5] = species: Canis familiaris; assay: Effect on the transmembrane potential of dog Purkinje fibers paced at a basic cycle length of stimulation of 1000 ms, repolarization time to -60 mV; format: functional; conditions: Canis lupus familiaris; Purkinje fiber
How it was run: (§1)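 Purkinje fiber bundles were taken from pentobarbital-anesthetized mongrel dogs. They were superfused at 37.5-38.0 °C with Tyrode's (mM: NaCl 138, KCl 4, CaCl2 2, NaHCO3 24, MgCl2 0.5, Na2HPO4 1.8, dextrose 5) gassed with 95% O2-5% CO2, pH 7.3-7.4. Stimulation used 2.0 ms pulses at twice threshold. Fibers were equilibrated ≥1 h before drug. Action potentials were recorded at 4-6 sites and averaged per fiber.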

[6] = species: Canis familiaris; assay: Effect on the transmembrane potential of dog Purkinje fibers paced at a basic cycle length of stimulation of 300 ms, repolarization time to -60 mV; format: functional; conditions: Canis lupus familiaris; Purkinje fiber; how it was run: as §1
[7] = tested on: Canis familiaris; assay: Effect on atrial effective refractory period, after intravenous administration in open-chest anesthetized dogs at dose of 1.0 mg/kg; format: functional, Canis lupus familiaris, Cardiac atrium
[8] = species: Canis familiaris; assay: Effect on the transmembrane potential of dog Purkinje fibers paced at a basic cycle length of stimulation of 300 ms, repolarization time to -60 mV, at a concentration of 0.3 uM; format: functional; conditions: Canis lupus familiaris, Purkinje fiber; how it was run: as §1
[9] = species: Canis familiaris; assay: Effect on the transmembrane potential of dog Purkinje fibers paced at a basic cycle length of stimulation of 1000 ms, repolarization time to -60 mV, at a concentration of 0.3 uM; format: functional; conditions: Canis lupus familiaris, Purkinje fiber; how it was run: as §1
[10] = tested on: Canis familiaris; assay: Effect on ventricular effective refractory period, after intravenous administration in open-chest anesthetized dogs at dose of 0.1 mg/kg; format: functional, Canis lupus familiaris, Cardiac ventricle
[11] = tested on: Canis familiaris; assay: Effect on ventricular effective refractory period, after intravenous administration in open-chest anesthetized dogs at dose of 1.0 mg/kg; format: functional, Canis lupus familiaris, Cardiac ventricle
How it was run: (§2)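 Mongrel dogs, pentobarbital-anesthetized (30 mg/kg iv plus 5 mg/kg per h), open chest. Compound given iv. Atrial and ventricular effective refractory periods and conduction times measured during pacing at 300 ms, along with heart rate and mean arterial pressure. Two doses per compound, chosen from dose-response runs. Values are % change from predrug, mean ± SE.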

[12] = tested on: Canis familiaris; assay: Effect on heart rate, after intravenous administration in open-chest anesthetized dogs at dose of 0.1 mg/kg; format: functional, Canis lupus familiaris
[13] = tested on: Canis familiaris; assay: Effect on atrial conduction time, after intravenous administration in open-chest anesthetized dogs at dose of 1.0 mg/kg; format: functional, Canis lupus familiaris, Cardiac atrium
[14] = tested on: Canis familiaris; assay: Effect on ventricular conduction time, after intravenous administration in open-chest anesthetized dogs at dose of 1.0 mg/kg; format: functional, Canis lupus familiaris, Cardiac ventricle
[15] = tested on: Canis familiaris; assay: Effect on atrial effective refractory period, after intravenous administration in open-chest anesthetized dogs at dose of 0.1 mg/kg; format: functional, Canis lupus familiaris, Cardiac atrium
[16] = tested on: Canis familiaris; assay: Effect on ventricular conduction time, after intravenous administration in open-chest anesthetized dogs at dose of 0.1 mg/kg; format: functional, Canis lupus familiaris, Cardiac ventricle
[17] = tested on: Canis familiaris; assay: Effect on ventricular conduction time, after intravenous administration in open-chest anesthetized dogs at dose of 0.05 mg/kg; format: functional, Canis lupus familiaris, Cardiac ventricle
[18] = tested on: Canis familiaris; assay: Effect on ventricular effective refractory period, after intravenous administration in open-chest anesthetized dogs at dose of 0.05 mg/kg; format: functional, Canis lupus familiaris, Cardiac ventricle
[19] = tested on: Canis familiaris; assay: Effect on mean arterial pressure, after intravenous administration in open-chest anesthetized dogs at dose of 0.5 mg/kg; format: functional, Canis lupus familiaris, Artery
[20] = tested on: Canis familiaris; assay: Effect on ventricular effective refractory period, after intravenous administration in open-chest anesthetized dogs at dose of 0.5 mg/kg; format: functional, Canis lupus familiaris, Cardiac ventricle
[21] = tested on: Canis familiaris; assay: Effect on atrial conduction time, after intravenous administration in open-chest anesthetized dogs at dose of 0.5 mg/kg; format: functional, Canis lupus familiaris, Cardiac atrium
[22] = tested on: Canis familiaris; assay: Effect on ventricular conduction time, after intravenous administration in open-chest anesthetized dogs at dose of 0.5 mg/kg; format: functional, Canis lupus familiaris, Cardiac ventricle
[23] = tested on: Canis familiaris; assay: Effect on trial effective refractory period, after intravenous administration in open-chest anesthetized dogs at dose of 0.5 mg/kg; format: functional, Canis lupus familiaris
[24] = tested on: Canis familiaris; assay: Atrial effective refractory period, after intravenous administration in open-chest anesthetized dogs at dose of 0.05 mg/kg; format: functional, Canis lupus familiaris, Cardiac atrium
[25] = tested on: Canis familiaris; assay: Effect on heart rate, after intravenous administration in open-chest anesthetized dogs at dose of 0.5 mg/kg; format: functional, Canis lupus familiaris
[26] = tested on: Canis familiaris; assay: Effect on mean arterial pressure, after intravenous administration in open-chest anesthetized dogs at dose of 0.05 mg/kg; format: functional, Canis lupus familiaris, Artery
[27] = tested on: Canis familiaris; assay: Atrial conduction time, after intravenous administration in open-chest anesthetized dogs at dose of 0.05 mg/kg; format: functional, Canis lupus familiaris, Cardiac atrium
[28] = tested on: Canis familiaris; assay: Effect on heart rate, after intravenous administration in open-chest anesthetized dogs at dose of 0.05 mg/kg; format: functional, Canis lupus familiaris
[29] = tested on: Canis familiaris; assay: Effect on heart rate, after intravenous administration in open-chest anesthetized dogs at dose of 5.0 mg/kg; format: functional, Canis lupus familiaris
[30] = tested on: Canis familiaris; assay: Effect on ventricular effective refractory period, after intravenous administration in open-chest anesthetized dogs at dose of 5.0 mg/kg; format: functional, Canis lupus familiaris, Cardiac ventricle; how it was run: as §2
[31] = tested on: Canis familiaris; assay: Effect on ventricular conduction time, after intravenous administration in open-chest anesthetized dogs at dose of 5.0 mg/kg; format: functional, Canis lupus familiaris, Cardiac ventricle
[32] = tested on: Canis familiaris; assay: Effect on atrial effective refractory period, after intravenous administration in open-chest anesthetized dogs at dose of 5.0 mg/kg; format: functional, Canis lupus familiaris, Cardiac atrium
[33] = species: Canis familiaris; assay: Effect on the transmembrane potential of dog Purkinje fibers paced at a basic cycle length of stimulation of 300 ms, repolarization time to -60 mV at 3 uM concentration; format: functional; conditions: Canis lupus familiaris, Purkinje fiber; how it was run: as §1
[34] = tested on: Canis familiaris; assay: Effect on atrial conduction time, after intravenous administration in open-chest anesthetized dogs at dose of 5.0 mg/kg; format: functional, Canis lupus familiaris, Cardiac atrium
[35] = Maximum rate of depolarization of the upstroke of the action potential at 3 uM concentration; set-up: unit not given beside the values
How it was run: (§3)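 Purkinje fiber bundles from pentobarbital-anesthetized mongrel dogs, superfused at 37.5-38.0 °C with Tyrode's solution (95% O2-5% CO2, pH 7.3-7.4). Stimulation with 2.0 ms square pulses at 2× threshold. Fibers equilibrated at least 1 h before drug. Action potentials recorded at four to six sites, control vs drug, and averaged per fiber.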

[36] = species: Canis familiaris; assay: Effect on the transmembrane potential of dog Purkinje fibers paced at a basic cycle length of stimulation of 1000 ms, repolarization time to -60 mV at 3 uM concentration; format: functional; conditions: Canis lupus familiaris, Purkinje fiber; how it was run: as §1
[37] = tested on: Canis familiaris; assay: Effect on mean arterial pressure, after intravenous administration in open-chest anesthetized dogs at dose of 5.0 mg/kg; format: functional, Canis lupus familiaris, Artery
[38] = Maximum rate of depolarization of the upstroke of the action potentia at 3 uM concentration; how it was run: as §3

Cc1cccc(CCN2CCC(C(=O)c3ccc(NS(C)(=O)=O)cc3)CC2)n1
Change [1]: -6% | Change [2]: -25% | Change [3]: 1% | Change [4]: -19% | APD60 [5]: 53 | APD60 [6]: 21 | Change [7]: 55% | APD60 [8]: 27 | APD60 [9]: 74 | Change [10]: 20% | Change [11]: 26% | Change [12]: -18% | Change [13]: 1% | Change [14]: -2% | Change [15]: 34% | Change [16]: -3%

CNc1nc2ccccc2n1CCN(C)S(=O)(=O)c1ccc(NS(C)(=O)=O)cc1
APD60 [5]: 47 | APD60 [6]: 28

CN(CCN(C)S(=O)(=O)c1ccc(NS(C)(=O)=O)cc1)c1ncc2ccccc2n1
APD60 [5]: 29 | APD60 [6]: 18

CN(CCOc1ccc(NS(C)(=O)=O)cc1)CCc1ccc(NS(C)(=O)=O)cc1 [DOFETILIDE]
Change [17]: -4% | Change [18]: 23% | APD60 [5]: 67 | Change [19]: -2% | APD60 [6]: 30 | APD60 [8]: 42 | Change [20]: 27% | Change [21]: -9% | Change [22]: -4% | Change [23]: 65% | Change [24]: 46% | Change [25]: -24% | Change [26]: 1% | Change [27]: -4% | Change [28]: -14%

CN(CCN(C)c1nc2ccccc2n1C)C(=O)c1ccc(NS(C)(=O)=O)cc1.Cl
Change [2]: -6% | Change [29]: -27% | Change [30]: 24% | Change [31]: -6% | Change [4]: 5% | Change [32]: 44% | Change [7]: 18% | APD60 [33]: 17 | Change [34]: -3% | Vmax [35]: -5 and -3 | Change [11]: 10% | APD60 [36]: 65 | Change [37]: -1% | Change [13]: -1% | Change [14]: -1%

CS(=O)(=O)Nc1ccc(S(=O)(=O)NCCNc2ncccn2)cc1
APD60 [5]: 24 | APD60 [6]: -4

Cl.Cn1c(N2CCN(S(=O)(=O)c3ccc(NS(C)(=O)=O)cc3)CC2)nc2ccccc21
Change [2]: -17% | Change [29]: -37% | Change [30]: 25% | Change [31]: 2% | Change [4]: 2% | Change [32]: 40% | Change [7]: 22% | APD60 [33]: 36 | Change [34]: -3% | Change [11]: 13% | APD60 [36]: 57 | Change [37]: 3% | Change [13]: 3% | Change [14]: -4%

CN(CCNc1nc2ccccc2n1C)S(=O)(=O)c1ccc(NS(C)(=O)=O)cc1.Cl
APD60 [33]: 19 | Vmax [38]: 6 | Vmax [35]: 1 | APD60 [36]: 67
